High-throughput results as filed in PubChem.
Compounds with a hit are over-represented: about 2.2% of the library has one in this group of screens.
BaF3 parental – counter-screen for JAK2V617F inhibitors: parental Ba/F3 viability inhibitors; CellTiter-Glo ATP luminescence; inhibition, % at 5.6 µM; 220,000 compounds, 1.1% hits; AID 1486;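 active means inhibition above a per-campaign cutoff, the mean inhibition of all tested compounds plus 3 SD, cut at about 27% in these data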
MT stabilizer – microtubule stabilization, imaging screen; HeLa tubulin immunostaining HCS, 24 h; share of cells brighter than vehicle mean+2SD; % tubulin-high responders, % at 10 µM; 200,000 compounds, 0.83% hits; AID 2205;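 active means plate Z-score above 3 for both tubulin-high and condensed-nucleus cell shares, with cell loss under 80%, at 10 µM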;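 further: anti alpha tubulin signal scored within the nucleus-defined area of each cell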
b-catenin transl – modulators of beta-catenin nuclear translocation | HeLa beta-catenin nuclear translocation, immunofluorescence imaging | nuclear translocation activity, % at 5 µM | 190,000 compounds, 0.3% hits;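 active means nuclear translocation activity above 50% at 5 µM, with a well cell count of 50 or more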;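 further: per-cell ratio of nuclear to cytoplasmic median beta-catenin stain intensity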
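test system = HeLa cells, endogenous beta-catenin | dosing = single 5 µM dose plus 0.02–20 µM confirmation series | times = compound treatment 24 h, 37°C, 5% CO2 | technique = beta-catenin immunofluorescence imaging with DAPI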
IEC-6 tox – kills IEC-6 intestinal cells in KLF5 counter-screen; 290,000 compounds, 0.78% hits; inhibition, % at 5 µM; IEC-6 cytotoxicity, luminescence viability; in the data active means inhibition above about 22%
APP 5UTR inh – APP translation inhibition | SH-SY5Y APP 5'UTR-luciferase reporter, luminescence | inhibition, % at 2 µM | 190,000 compounds, 0.82% hits | AID 1285;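 active means inhibition above a set limit, derived from the sample mean plus 3 SD, cut at about 45% in these data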
Ba/F3 V617F tox – reduce viability of Ba/F3 cells dependent on JAK2V617F. Ba/F3 EpoR-JAK2V617F viability, ATP luminescence. AID 1446. inhibition, % at 5.6 µM. 220,000 compounds, 1.1% hits;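 active means inhibition above the campaign mean plus 3 SD over all tested compounds, cut at about 24% in these data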;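 further: cytokine-independent growth of Ba/F3 cells driven by EpoR plus mutant JAK2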
A number is an active result; - = inactive; . = no result given.

SMILES	BaF3 parental	MT stabilizer	b-catenin transl	IEC-6 tox	APP 5UTR inh	Ba/F3 V617F tox
Cc1nn(C)c(C(=O)NCc2ccc(Cl)cc2)c1Cl	34	-	-	-	-	-
CO/N=C\CC(=O)Nc1ccc(F)cc1	-	-	-	-	-	-
COc1cc([N+](=O)[O-])cc(/C=N/NC(=O)c2ccc(NC(=O)c3ccc(C)cc3)cc2)c1O	-	-	-	-	87	-
CC(=O)c1ccc(NC(=O)c2ccccc2-c2ccccc2C(=O)O)cc1	.	.	.	-	.	.
NS(=O)(=O)c1ccc(CNC(=O)/C=C/c2ccco2)cc1	56	.	-	-	.	93
CCCCCCN1C=CC(=C2C(=O)c3ccccc3C2=O)C=C1	-	-	-	-	-	-
C/C(CC(=O)Nc1cccc(Br)c1)=N\NC(=O)c1ccc(O)cc1O	.	.	.	-	.	.
CCN(CC)S(=O)(=O)c1ccc2[nH]cc(C(=O)NCCN3CCCCCC3)c(=O)c2c1	-	-	-	-	-	-
CCC(=O)N(CC)C1=C(O)c2ccccc2C(=O)C1=O	-	-	-	-	-	-
CCCCCc1ccc(OCCCC[n+]2ccccc2)c(CCCCC)c1	81	28	-	-	-	100
CCc1ccc(N/C(N)=N/c2nc(CSc3ccccn3)cc(=O)[nH]2)cc1	-	17	-	-	-	-
Cn1c(SCC(=O)N(C2CCCCC2)C2CCCCC2)nnc1-c1cccs1	-	28	.	-	-	-
Cc1ccc(-c2nc(CS(=O)(=O)CC(=O)NC3CCCCCC3)c(C)o2)cc1	.	.	.	-	.	.
COc1cc(C2Sc3ccccc3NC3=C2C(=O)OC3)cc(OC)c1OC (centres undefined)	-	40	-	-	-	-
COC(=O)c1ccccc1S(=O)(=O)NNC(=O)Nc1ccccc1	.	.	.	-	.	.
O=C(Nc1ccc(Cl)c(Cl)c1)Nc1nccs1	71	.	-	78	.	73
CCc1nnc(NC(=O)CCC(=O)Nc2ccc(Cl)cc2)s1	.	.	.	-	.	.
CN1C(C(=O)N2CCc3ccccc3C2)=CC(c2ccc(F)cc2)=NS1(=O)=O	.	.	.	-	.	.
Cc1ccc(N=C2NC(=O)/C(=C/c3cccn3C)S2)cc1	-	.	65	-	.	-
COc1cc(/C=C2\SC(=Nc3ccccc3OC)NC2=O)ccc1O	.	.	.	-	.	.
Cc1cc(C)nc(SC2=CS(=O)(=O)c3ccccc32)n1	-	-	-	-	-	-
COc1ccc(/C=N/NC(=O)c2ccc(N)cc2)cc1Cn1cc([N+](=O)[O-])cn1	-	12	-	-	-	-
Cc1cc[n+](-c2ccccc2)c2ccccc12	65.2	-	-	-	-	67.8
COc1ccc(/C=c2/sc3n(c2=O)C(c2ccccc2OC)C2=C(N=3)c3ccccc3CC2)cc1O (centres undefined)	28.8	33.4	-	-	84.2	-
CCCCNc1nc(-c2ccccc2)c(C(=O)OCC)cc1C#N	-	35.0	.	-	-	-
SMILES	BaF3 parental	MT stabilizer	b-catenin transl	IEC-6 tox	APP 5UTR inh	Ba/F3 V617F tox
COc1nnc(-c2ccc(N3CCCCC3)c(N)c2)c2ccccc12	46	-	.	-	-	37
Cc1cc(CN2CCCCC2C(=O)Nc2ccc(Oc3cccnc3)cc2)oc1C (centres undefined)	.	.	.	-	.	.
O=C(c1ccc([N+](=O)[O-])s1)N1CCN(c2ccc(C(F)(F)F)cn2)CC1	.	.	.	-	.	.
Cc1ccc(/C=C2/SC(=S)N(CCCC(=O)Nc3ccc(O)cc3)C2=O)cc1	-	-	-	-	63	-
CC(C)(C)n1ncc2c(=O)n(CC(=O)NCc3ccco3)cnc21	-	-	-	-	-	-
Cc1cc2oc(=O)cc(Cn3ncc(Cl)c(Cl)c3=O)c2cc1Cl	-	-	-	-	88	-
CC(C)C(c1nnnn1C1CCCC1)N1CCc2ccccc21 (centres undefined)	-	-	-	-	-	-
CCOC(=O)C1CCCN(C(=O)Cn2c(=O)c3cccn3c3cccnc32)C1 (centres undefined)	.	.	.	-	.	.
COc1ccc(/C=N/n2cnnc2)cc1Cn1nc(C)c([N+](=O)[O-])c1C	-	-	-	-	-	-
CC(C)(C)c1ccc(OCCNCc2ccccc2)cc1	.	.	.	-	.	.
CCN(CC)S(=O)(=O)c1cccc(C(=O)N/N=C/c2cccc(O)c2O)c1	-	-	.	-	50.0	-
CN1/C(=C/C(=S)NC(=O)C2CCC2)C(C)(C)c2ccccc21	29.8	-	-	-	-	-
CCN(CC)c1ccc(N2C(=NC(=O)C3CC3)SC3CS(=O)(=O)CC32)cc1 (centres undefined)	.	.	.	-	.	.
Cc1ccc(N=Nc2ccc(O)c3ncccc23)cc1	-	-	-	-	78	-
CCOc1ccccc1CNC(=O)CCC(=O)N1Cc2ccccc2Oc2ncccc21	.	.	.	-	.	.
COc1ccc(C(=O)C(CN2CCOCC2)c2ccccc2)cc1F (centres undefined)	49	-	-	-	62	93
CC1CCN(C(=O)Cn2nnc(-c3ccc(N)cc3)n2)CC1	.	.	.	-	.	.
COC(=O)c1ccc(CNC(=O)Cn2nnnc2CN(C)C(C)C)cc1	.	.	.	-	.	.
COc1ccc(/C=N/NC(=O)c2cccnc2)cc1CN1CCc2cc(OC)c(OC)cc2C1C (centres undefined)	-	-	-	-	-	-
CCc1n(CC(O)COC2CCCCC2)c2ccccc2[n+]1C (centres undefined)	57	-	-	-	-	24
CO/N=C\CC(=O)Nc1ccc(Cl)cc1Cl	-	10	-	-	-	-
CCN(CC)S(=O)(=O)c1ccc2c(c1)N(CC(=O)Nc1ccc(NC(C)=O)cc1)C(=O)CO2	.	.	.	-	.	.
Cc1cccc(C)c1NS(=O)(=O)c1c(C(=O)N2CCCCC2)c(C)n(C)c1C	.	.	.	-	.	.
CC(C)C(NS(=O)(=O)c1cccc2nsnc12)C(=O)N1CCCCC1 (centres undefined)	.	.	.	-	.	.
COc1ccccc1NC(=O)/C(C#N)=C/C=C/c1ccco1	-	41	61	-	88	-
SMILES	BaF3 parental	MT stabilizer	b-catenin transl	IEC-6 tox	APP 5UTR inh	Ba/F3 V617F tox
CC1=NN(c2nc(-c3ccc(C)cc3)cs2)C(=O)C1N=Nc1ccccc1O (centres undefined)	-	-	-	-	52	-
CC(C)c1ccc(/C=N/NC(=O)c2ccccc2Cl)cc1	-	23.5	-	-	61.4	-
CCOc1ccc(CCNC(=O)C2CCN(S(=O)(=O)N3CCCCC3)CC2)cc1OCC	92.6	-	-	-	-	-
Cc1nc(N)c(CC(Br)CBr)c(Cl)n1 (centres undefined)	-	.	-	-	.	-
COc1ccc2cc3[n+](cc2c1OC)CCc1cc2c(cc1-3)OCO2	63	-	.	-	-	72
Cc1ccc(C(=O)Nc2cccc(C(F)(F)F)c2)cc1NC(=O)c1csc(-c2ccncc2)n1	.	.	70	.	.	.
O=C(N/N=C/c1cccs1)c1n[nH]c2c1CCC2	-	25.3	-	-	-	-
COc1cc(/C=N/Nc2nc3ccccc3[nH]2)ccc1O	-	-	-	-	-	-
CC1CCCN(C(=O)c2ccc3c(c2)OCO3)C1 (centres undefined)	.	.	.	-	.	.
C/C=C/COC(=O)c1[nH]c2c(c1C)C(=O)CC(c1ccc(N(C)C)cc1)C2 (centres undefined)	-	-	-	-	-	-
CC1=CC(C)C(C[N+]2(C)CCCCC2)C(C)C1 (centres undefined)	60.6	-	-	-	-	38.9
